Data set [1] deals with Mycobacterium tuberculosis. The data set can be described thus: Antitubercular activity against Mycobacterium tuberculosis H37Ra after 5 days by luminescence assay. The note with it: 120 h. The class given is functional. The procedure, abridged:
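Compounds were 10-point two-fold dilutions in 7H9-Tw-OADC, top 100 µg/mL, final DMSO 2%. Controls were INH 1 µg/mL (zero growth) and DMSO (maximum growth). RLU was read daily in triplicate over days 0–5. Percent growth was fitted to a Gompertz model, and MIC was taken where the inflection point meets the lower asymptote.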

Data set [2] has as its system Mycobacterium tuberculosis. As to the kind of experiment: Antimycobacterial activity against Mycobacterium tuberculosis H37Rv after 7 days by microplate alamar blue assay. The class given is functional. The note with it: 168 h. An outline of the steps:
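Each well held a 1/100 culture dilution plus 10-point two-fold DMSO dilutions (top 100 µg/mL, final DMSO 2%). INH and RIF were the positive controls. After 7 days at 37 °C, Tween 80 and alamarBlue were added for 16–24 h. MIC was the lowest concentration preventing the blue-to-pink change.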

Data set [3] concerns Staphylococcus aureus. The data set can be described thus: Toxicity in Staphylococcus aureus after 18 to 24 hrs by two-fold serial dilution method. The class given is organism-based.
Data set [4] relates to Escherichia coli. The data set can be described thus: Toxicity in Escherichia coli after 18 to 24 hrs by two-fold serial dilution method. It counts as organism-based.
Data set [5] is described as follows: Selectivity index, ratio of IC50 for mouse RAW264.7 cells to MIC for Mycobacterium tuberculosis H37Ra. The class given is toxicity. To be noted: read-out: Selectivity Index.
In data set [6] the test system is RAW264.7. The data set can be described thus: Cytotoxicity against mouse RAW264.7 cells after 72 hrs by MTT assay. It counts as cell-based. The note with it: RAW264.7, 72 h.
Data set [7] concerns HepG2. As to the kind of experiment: Cytotoxicity against human HepG2 cells after 72 hrs by MTT assay. The note with it: HepG2, 72 h. The class given is cell-based. A general note: Tetrazolium assays rely on reduction of a dye to a coloured formazan, in cell work by metabolically active cells.
For data set [8], the system named is Enterococcus faecalis. The data set can be described thus: Toxicity in Enterococcus faecalis after 18 to 24 hrs by two-fold serial dilution method. It counts as organism-based.
Data set [9] can be described thus: Selectivity index, ratio of IC50 for human HepG2 cells to MIC for Mycobacterium tuberculosis H37Ra. The note with it: read-out: Selectivity Index. The class given is toxicity.

≈ marks a conversion by molar mass, not a printed value. Bounds are passed on as bounds.

MIC, selectivity ratio and IC50 data for 43 compounds are collected here from ChEMBL document CHEMBL4257537, “Design, synthesis, and biological evaluation of m-amidophenol derivatives as a new class of antitubercular agents” (Medchemcomm, 2018).

For `O=C(Nc1cc(O)cc(Cc2ccccc2)c1)c1ccco1`, the MIC in data set [1] came to 10 µg/mL (≈ 34.1 µM).

Turning to `O=C(Nc1cc(O)cc(Cc2ccccc2)c1)C(F)(F)F`, in data set [1], the MIC was more than 50 µg/mL.

Consider `O=C(Nc1cc(O)cc(Cc2ccccc2)c1)c1cccnc1Cl`, for which the MIC in data set [1] came out at 5 µg/mL (≈ 14.8 µM).

For `Cc1ccc(C)c(Cc2cc(O)cc(NC(=O)C3CCCCC3)c2)c1`, the MIC in [1] was more than 50 µg/mL.

In turn, `O=C(Nc1cc(O)cc(Cc2ccccc2)c1)c1ccc(Cl)cc1` gave an MIC in data set [1] of 2.5 µg/mL (≈ 7.4 µM).

The compound `CC(C)(C)C1CCC(C(=O)Nc2cc(O)cc(Cc3ccccc3)c2)CC1` (stereo unspecified) came in with an MIC in [1] of more than 50 µg/mL.

Compound `CO[C@H]1/C=C/O[C@@]2(C)Oc3c(C)c(O)c4c(O)c(c(/C=N/N5CCN(C)CC5)c(O)c4c3C2=O)NC(=O)/C(C)=C\C=C\[C@H](C)[C@H](O)[C@@H](C)[C@@H](O)[C@@H](C)[C@H](OC(C)=O)[C@@H]1C` [RIFAMPIN] displayed an MIC in data set [2] of 0.003 µg/mL (≈ 0.00365 µM).

The compound `CC(C)(C)c1ccc(C(=O)Nc2cc(O)cc(Cc3ccccc3)c2)cc1` displayed an MIC in [1] of 2.5 µg/mL (≈ 6.95 µM).

`Nc1cc(Cc2ccccc2)cc(NC(=O)c2ccccc2)c1` came in with an MIC in data set [1] of 10 µg/mL (≈ 33.1 µM).

In turn, `O=C(Nc1cc(O)cc(Cc2ccccc2)c1)C12CC3CC(CC(C3)C1)C2` came in with an MIC in data set [1] of more than 50 µg/mL.

Consider `CCCCCc1cc(O)cc(NC(=O)C2CCCCC2)c1`, for which the MIC in data set [1] was more than 50 µg/mL.

`O=C(Nc1cc(O)cc(Cc2ccccc2)c1)c1cccs1` had an MIC in [1] of 2.5 µg/mL (≈ 8.08 µM).

The compound `Oc1cccc(Cc2ccccc2)c1` came in with an MIC in data set [1] of more than 50 µg/mL.

For `CC(C)C(=O)Nc1cc(O)cc(Cc2ccccc2)c1`, the MIC in data set [1] stood at 5 µg/mL (≈ 18.6 µM).

Consider `CCC1CCC(C(=O)Nc2cc(O)cc(Cc3ccccc3)c2)CC1` (stereo unspecified), for which the MIC in data set [1] came out at 2.5 µg/mL (≈ 7.41 µM).

`O=C(Nc1cc(O)cc(Cc2ccccc2)c1)c1ccccc1Cl` showed an MIC in data set [1] of 2.5 µg/mL (≈ 7.4 µM).

In [1], `O=C(Nc1cc(O)cc(Cc2ccccc2)c1)c1ccc(Cl)cc1Cl` yielded an MIC of 5 µg/mL (≈ 13.4 µM).

Regarding `O=C(Nc1cc(O)cc(Cc2ccccc2)c1)c1cccc(Cl)c1`, the MIC in [1] worked out at 2.5 µg/mL (≈ 7.4 µM).

Regarding `O=C(Nc1cc(O)cc(Cc2ccccc2)c1)c1ccc(C2CCCCC2)cc1`, the MIC in data set [1] was more than 50 µg/mL.

Regarding `O=C(O)c1cc(Cc2ccccc2)cc(NC(=O)c2ccccc2)c1`, the MIC in data set [1] is more than 50 µg/mL.

In data set [3], `CC1(C)S[C@@H]2[C@H](NC(=O)[C@H](N)c3ccc(O)cc3)C(=O)N2[C@H]1C(=O)O` [AMOXICILLIN] came in with an MIC of 0.78 µg/mL (≈ 2.13 µM).

As to `O=C(Nc1cc(O)cc(Cc2ccccc2)c1)c1ccc([N+](=O)[O-])cc1`, the MIC in [1] was more than 50 µg/mL.

`O=C(Nc1cc(O)cc(Cc2ccccc2)c1)C1CCCC1` registered an MIC in data set [1] of 2.5 µg/mL (≈ 8.46 µM).

`O=C(Nc1cc(O)cc(Cc2ccccc2)c1)C1CC1` came in with an MIC in [1] of 5 µg/mL (≈ 18.7 µM).

Take `CC1COc2c(N3CCN(C)CC3)c(F)cc3c(=O)c(C(=O)O)cn1c23` (stereo unspecified) [OFLOXACIN]: the MIC in [3] worked out at 0.31 µg/mL (≈ 0.858 µM); in [4], 1.25 µg/mL (≈ 3.46 µM).

Broadly, the IC50 is the point on the concentration scale where inhibition reaches its midpoint. Low readings indicate greater potency in that assay, high ones weaker potency in that assay. With `O=C(Nc1cc(O)cc(Cc2ccccc2)c1)C1CCCCC1`, the figures for the selectivity ratio in data set [5] and in [9] were more than 160 and more than 80, respectively. Also, the MIC in data set [3] is more than 50 µg/mL; in data set [1], 0.625 µg/mL (≈ 2.02 µM); in [4], more than 50 µg/mL; in data set [2], 0.39 µg/mL (≈ 1.26 µM); in [8], more than 50 µg/mL. Moreover, the IC50 was more than 323 µM in [6] and more than 161 µM in data set [7].

Compound `CCCc1cc(O)cc(NC(=O)C2CCCCC2)c1` yielded an MIC in data set [1] of more than 50 µg/mL.

Regarding `NNC(=O)c1ccncc1` [ISONIAZID], the MIC worked out at 0.1 µg/mL (≈ 0.729 µM) in data set [1] and 0.41 µg/mL (≈ 2.99 µM) in [2].

As for `O=C(Nc1cc(O)cc(Cc2ccccc2)c1)N1CCOCC1`, the MIC in [1] stood at 12.5 µg/mL (≈ 40 µM).

In data set [1], `O=C(Nc1cccc(O)c1)c1ccccc1` showed an MIC of more than 50 µg/mL.

`Cc1nnsc1C(=O)Nc1cc(O)cc(Cc2ccccc2)c1` showed an MIC in [1] of 10 µg/mL (≈ 30.7 µM).

Take `O=C(Nc1cc(O)cc(Cc2ccccc2)c1)C1CCOCC1`: the MIC in [1] was determined as 6.25 µg/mL (≈ 20.1 µM).

Regarding `COc1cc(Cc2ccccc2)cc(NC(=O)c2ccccc2)c1`, in [1], the MIC is more than 50 µg/mL.

For `CC(=O)Nc1cc(O)cc(Cc2ccccc2)c1`, the MIC in data set [1] is more than 100 µg/mL.

As for `O=C(Nc1cc(O)cc(Cc2ccccc2)c1)c1ccc(F)c(Cl)c1`, the MIC in data set [1] stood at 5 µg/mL (≈ 14.1 µM).

In data set [1], `O=C(Nc1cc(O)cc(C(O)c2ccccc2)c1)c1ccccc1` (stereo unspecified) yielded an MIC of more than 50 µg/mL.

`CC(C)(C)C(=O)Nc1cc(O)cc(Cc2ccccc2)c1` gave an MIC in data set [1] of 2.5 µg/mL (≈ 8.82 µM).

Turning to `O=C(Nc1cc(O)cc(Cc2ccccc2)c1)c1ccc(C(F)(F)F)cc1`, in data set [1], the MIC is 5 µg/mL (≈ 13.5 µM).

On to `O=C(Nc1cc(O)cc(Cc2ccccc2)c1)c1ccccc1`, for which the selectivity ratio in data set [5] and in data set [9] was more than 20 each time. Also, the MIC in data set [3] is more than 50 µg/mL; in [1], 5 µg/mL (≈ 16.5 µM); in [4], more than 50 µg/mL; in [2] it was 0.39 µg/mL (≈ 1.29 µM); in data set [8], more than 50 µg/mL. Moreover, the concentration for half-maximal inhibition (IC50) in data set [6] and in data set [7] was more than 330 µM in each case.

As for `O=C(Nc1cc(O)cc(Cc2ccccc2)c1)c1ccc(OC(F)(F)F)cc1`, the MIC in [1] worked out at 10 µg/mL (≈ 25.8 µM).

On to `CC(C)CCc1cc(O)cc(NC(=O)C2CCCCC2)c1`, for which, in data set [1], the MIC was more than 50 µg/mL.

`Cc1ccc(C(=O)Nc2cc(O)cc(Cc3ccccc3)c2)cc1` yielded an MIC in data set [1] of 1.25 µg/mL (≈ 3.94 µM).

Compound `O=C(Nc1cc(O)cc(Cc2ccccc2)c1)c1cc(C(F)(F)F)cc(C(F)(F)F)c1` registered an MIC in data set [1] of more than 25 µg/mL.
